ChEMBL document CHEMBL1138954, “Cyclobutane derivatives as potent NK1 selective antagonists” (Bioorg Med Chem Lett, 2006)

Columns and labels:
Neuromedin-K receptor [1] = target: T1, Neuromedin-K receptor (Homo sapiens, UniProt P29371); assay: Displacement of [125I]neurokinin B from human recombinant NK3 receptor in CHO cells
T1 sequence (P29371 whole entry): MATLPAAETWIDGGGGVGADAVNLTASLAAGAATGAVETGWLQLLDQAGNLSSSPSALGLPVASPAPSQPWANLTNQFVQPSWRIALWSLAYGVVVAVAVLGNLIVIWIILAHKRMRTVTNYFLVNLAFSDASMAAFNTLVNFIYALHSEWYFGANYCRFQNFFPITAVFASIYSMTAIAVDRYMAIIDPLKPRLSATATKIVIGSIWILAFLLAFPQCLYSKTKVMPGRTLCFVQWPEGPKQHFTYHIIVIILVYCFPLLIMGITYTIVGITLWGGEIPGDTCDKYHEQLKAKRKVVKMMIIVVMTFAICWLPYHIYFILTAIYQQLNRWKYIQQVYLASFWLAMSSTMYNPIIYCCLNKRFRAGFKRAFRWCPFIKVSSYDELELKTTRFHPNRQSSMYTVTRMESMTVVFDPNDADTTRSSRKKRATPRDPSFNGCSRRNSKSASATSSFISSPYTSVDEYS

[2] = target: T2, Substance-K receptor (Homo sapiens) (UniProt P21452); assay: Inhibition of [3H]neurokinin A binding to human recombinant NK2 receptor in CHO cells at 3 uM; format: cell-based
T2 sequence (whole entry): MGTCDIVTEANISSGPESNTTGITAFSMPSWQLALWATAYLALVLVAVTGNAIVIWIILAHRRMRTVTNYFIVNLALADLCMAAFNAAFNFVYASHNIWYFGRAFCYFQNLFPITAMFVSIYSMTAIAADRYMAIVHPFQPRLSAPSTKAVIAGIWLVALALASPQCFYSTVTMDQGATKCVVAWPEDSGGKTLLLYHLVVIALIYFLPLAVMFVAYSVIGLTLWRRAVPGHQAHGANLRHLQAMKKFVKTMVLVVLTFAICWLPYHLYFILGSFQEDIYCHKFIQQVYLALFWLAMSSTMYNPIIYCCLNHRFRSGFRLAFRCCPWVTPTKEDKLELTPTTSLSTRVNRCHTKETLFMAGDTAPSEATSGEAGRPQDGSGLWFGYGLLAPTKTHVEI
Summary of the method: (§1)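 Competition binding used membranes of CHO cells carrying recombinant human NK2 receptor. [³H]neurokinin A was the ligand, at a concentration near its experimentally derived Kd. Data are the average of two or three independent determinations.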

Substance-P receptor = Substance-P receptor (Homo sapiens, UniProt P25103); assay: Displacement of [3H]Sar-Met substance P from human recombinant NK1 receptor expressed in CHO cells; format: cell-based
Chain of Substance-P receptor (P25103 whole entry): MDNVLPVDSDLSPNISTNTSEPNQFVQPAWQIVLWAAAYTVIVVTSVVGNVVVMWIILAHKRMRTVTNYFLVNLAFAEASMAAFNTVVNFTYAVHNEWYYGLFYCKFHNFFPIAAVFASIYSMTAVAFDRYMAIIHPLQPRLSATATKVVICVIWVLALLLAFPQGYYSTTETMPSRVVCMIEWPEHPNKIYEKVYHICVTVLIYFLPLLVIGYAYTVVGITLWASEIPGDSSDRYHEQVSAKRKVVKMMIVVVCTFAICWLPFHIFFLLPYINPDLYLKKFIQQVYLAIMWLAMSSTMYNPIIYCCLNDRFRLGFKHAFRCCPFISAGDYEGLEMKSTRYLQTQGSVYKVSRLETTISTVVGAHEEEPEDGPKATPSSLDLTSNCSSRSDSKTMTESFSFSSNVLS
Summary of the method: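 Membranes from CHO cells expressing recombinant human NK1 receptor. Radioligand was [³H]-Sar-Met substance P at about its experimentally derived Kd. Ki was calculated with the Cheng–Prusoff equation. Values are the mean of two or three independent determinations.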

Meriones unguiculatus = assay: Inhibition of GR-73632-induced foot tapping in Mongolian gerbil at 1 mg/kg, po after 4 hrs; format: functional
Summary of the method: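 Female Mongolian gerbils were dosed orally in 0.4% methylcellulose/distilled water before icv injection of GR73632 (3 pmol in 5 μl). After recovery from anaesthesia, animals were placed in clear boxes for 5 min. Duration of rhythmic hind-foot tapping was timed and expressed as percent decrease (% inhibition).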

Neuromedin-K receptor [3] = target: T1, Neuromedin-K receptor; assay: Displacement of [3H]neurokinin B from human recombinant NK3 receptor in CHO cells; format: cell-based; conditions: in the assay text read “[125I]neurokinin B” for “[3H]neurokinin B”
Summary of the method: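 Membrane preparations came from CHO cells expressing recombinant human NK3 receptor. Labelled neurokinin B ligand was used near its experimentally derived Kd. Ki was obtained by the Cheng–Prusoff equation. Values are the average of two or three independent determinations.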

[4] = target: T2, Substance-K receptor (Homo sapiens); assay: Inhibition of [3H]neurokinin A binding to human recombinant NK2 receptor in CHO cells at 0.3 uM; format: cell-based
Summary of the method: as §1

In the case of `CC(=O)N[C@H]1C[C@](CO[C@H](C)c2cc(C(F)(F)F)cc(C(F)(F)F)c2)(c2ccccc2)C1`, the Ki (Neuromedin-K receptor [1]) is reported as 2130 nM, the inhibition [2] is reported as 23% and the Ki (Substance-P receptor) is reported as 0.4 nM. For the same molecule, the inhibition in vivo at 1 mg/kg (Meriones unguiculatus) was 25%.

With `C[C@@H](OC[C@]1(c2ccccc2)C[C@](N)(C(=O)N(C)C)C1)c1cc(C(F)(F)F)cc(C(F)(F)F)c1` the Ki (Substance-P receptor) was 3.3 nM and the inhibition in vivo at 1 mg/kg (Meriones unguiculatus) was 79%.

In the case of `C[C@@H](OCC1(c2ccccc2)CC(NCc2n[nH]c(O)n2)C1)c1cc(C(F)(F)F)cc(C(F)(F)F)c1` (stereo partly drawn), the Ki (Substance-P receptor) is reported as 0.5 nM and the inhibition in vivo at 1 mg/kg (Meriones unguiculatus) is reported as 22%.

For `C[C@@H](OC[C@]1(c2ccccc2)C[C@@H](N2CCCC2=O)C1)c1cc(C(F)(F)F)cc(C(F)(F)F)c1` (mixture of isomers), the Ki (Substance-P receptor) was 0.4 nM and the inhibition in vivo at 1 mg/kg (Meriones unguiculatus) was 41%.

With `C[C@@H](OC[C@]1(c2ccccc2)C[C@](N)(C(N)=O)C1)c1cc(C(F)(F)F)cc(C(F)(F)F)c1` the Ki (Substance-P receptor) was 1 nM and the inhibition in vivo at 1 mg/kg (Meriones unguiculatus) was 81%.

Work on `C[C@@H](OC[C@]1(c2ccccc2)C[C@](N)(C(=O)N2CCCCC2)C1)c1cc(C(F)(F)F)cc(C(F)(F)F)c1` yielded a Ki (Substance-P receptor) of 1.3 nM and an inhibition in vivo at 1 mg/kg (Meriones unguiculatus) of 15%.

`CC(=O)N[C@H]1C[C@@](CO[C@H](C)c2cc(C(F)(F)F)cc(C(F)(F)F)c2)(c2ccccc2)C1` gave a Ki (Neuromedin-K receptor [1]) of 631 nM, an inhibition [2] of 26% and a Ki (Substance-P receptor) of 0.1 nM. The inhibition in vivo at 1 mg/kg (Meriones unguiculatus) was 23%.

Work on `C[C@@H](OCC1(c2ccccc2)CC(=O)C1)c1cc(C(F)(F)F)cc(C(F)(F)F)c1` yielded a Ki (Substance-P receptor) of 2.4 nM and an inhibition in vivo at 1 mg/kg (Meriones unguiculatus) of 11%.

For `C[C@@H](OCC1(c2ccccc2)CC(NCc2ccccc2)C1)c1cc(C(F)(F)F)cc(C(F)(F)F)c1` (stereo partly drawn), the Ki (Substance-P receptor) was 0.3 nM and the inhibition in vivo at 1 mg/kg (Meriones unguiculatus) was 25%.

In the case of `CNC(=O)[C@]1(N)C[C@](CO[C@H](C)c2cc(C(F)(F)F)cc(C(F)(F)F)c2)(c2ccccc2)C1`, the Ki (Substance-P receptor) is reported as 0.5 nM and the inhibition in vivo at 1 mg/kg (Meriones unguiculatus) is reported as 58%.

In the case of `C[C@@H](OC[C@]1(c2ccccc2)C[C@@](N)(C(N)=O)C1)c1cc(C(F)(F)F)cc(C(F)(F)F)c1`, the Ki (Substance-P receptor) is reported as 0.43 nM and the inhibition in vivo at 1 mg/kg (Meriones unguiculatus) is reported as 30%.

`C[C@@H](OCC1(c2ccccc2)CC(N)C1)c1cc(C(F)(F)F)cc(C(F)(F)F)c1` (stereo partly drawn) showed a Ki (Neuromedin-K receptor [3]) of 4050 nM, an inhibition [2] of 25% and a Ki (Substance-P receptor) of 0.02 nM. It also gave an inhibition in vivo at 1 mg/kg (Meriones unguiculatus) of 21%.

Molecule `C[C@@H](OC[C@]1(c2ccccc2)C[C@](N)(C(=O)N2CCCC2)C1)c1cc(C(F)(F)F)cc(C(F)(F)F)c1` has a Ki (Substance-P receptor) of 1.3 nM and an inhibition in vivo at 1 mg/kg (Meriones unguiculatus) of 13%.

Molecule `C[C@@H](OC[C@]1(c2ccccc2)C[C@H](N2CCCC2=O)C1)c1cc(C(F)(F)F)cc(C(F)(F)F)c1` has a Ki (Substance-P receptor) of 0.3 nM and an inhibition in vivo at 1 mg/kg (Meriones unguiculatus) of 3%.

`CNC(=O)[C@]1(N)C[C@@](CO[C@H](C)c2cc(C(F)(F)F)cc(C(F)(F)F)c2)(c2ccccc2)C1` was tested, and the Ki (Neuromedin-K receptor [3]) was 2000 nM, the inhibition [4] was 1.2% and the Ki (Substance-P receptor) was 1 nM. The inhibition in vivo at 1 mg/kg (Meriones unguiculatus) was 98%.
